Source: PubChem BioAssay (several laboratories)
This is a sample that favours compounds with a hit; in the whole collection about 1.6% have one here.
NR1D1 modulator: modulators of human Rev-erb alpha DNA binding | P20393 | Rev-erbα–FITC-DNA binding, fluorescence polarization, 90 min | activity, % at 10 µM | 370,000 tested, 0.79% active;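 active = activity above about 14%, limit read from the data; passing the limit was not always enough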;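 note: 0% = DMSO wells with 35 nM protein and 100% = DMSO wells with 750 nM protein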
NR2E3 ag-1: activates human NR2E3 receptor; Q9Y5X4; CHO-S Gal4-NCOR/VP16-NR2E3 two-hybrid, luciferase; inhibition of corepressor binding, % at 3.98 µM; 360,000 tested, 0.35% active; AID 602229;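 active = inhibition above the mean of all tested compounds plus 3 SD, cut at about 70% in these data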;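 note: 0% = DMSO with NR2E3 transfected cells and 100% = cells lacking NR2E3 construct; higher means lower luciferase signal from less NR2E3 corepressor binding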
Target sequence (Q9Y5X4 whole entry, looked up, the tested form may be a part): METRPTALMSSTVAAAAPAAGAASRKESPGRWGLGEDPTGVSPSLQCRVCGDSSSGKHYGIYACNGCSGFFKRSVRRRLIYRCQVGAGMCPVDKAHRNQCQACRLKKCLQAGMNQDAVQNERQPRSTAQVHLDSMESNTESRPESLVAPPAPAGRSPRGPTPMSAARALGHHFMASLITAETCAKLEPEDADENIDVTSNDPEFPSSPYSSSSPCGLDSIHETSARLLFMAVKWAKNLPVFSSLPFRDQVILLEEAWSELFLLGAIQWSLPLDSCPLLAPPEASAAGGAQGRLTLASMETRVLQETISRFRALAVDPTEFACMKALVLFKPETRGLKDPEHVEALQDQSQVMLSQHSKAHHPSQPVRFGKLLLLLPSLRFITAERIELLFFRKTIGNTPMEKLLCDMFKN
PG9 binder: binds the HIV-1 gp120 antibody PG9. TR-FRET gp120-PG9 antibody binding. inhibition, % at 6.7 µM. 360,000 tested, 0.43% active; in the data active = inhibition above about 8.5%
PKA-R2B activ: PKA-R2B complex activation. P22694+P31323. PKA-R2B holoenzyme dissociation, Cy5-IP20 fluorescence polarization; R2B truncated from residue 108, S112A mutant; 0% DMSO only, 100% 113 µM cGMP. activation, % at 11.4 µM. 340,000 tested, 0.079% active. AID 504700;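 active = activation above a cutoff set at the mean over all compounds plus 3 SD, cut at about 18% in these data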;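 note: higher means more holoenzyme dissociation and a rise in polarization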
PKA-R1A act: activates the PKA-R1A holoenzyme complex; P00514+P68181; PKA-R1A dissociation, Cy5-IP20 fluorescence polarization; scaled: DMSO 0%, 113 µM cGMP 100%; activation, % at 11.4 µM; 340,000 tested, 0.083% active; AID 504707;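 active = percent activation above the mean of all tested compounds plus 3 SD, cut at about 19% in these data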;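 note: higher means more PKAc released from R1A so a rise in polarization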
NR2E3 ag-2: NR2E3 (human) agonism. GST-NR2E3/biotin-RetCOR TR-FRET, 1536-well. 320,000 tested, 0.12% active. inhibition of corepressor binding, % at 4.78 µM. AID 2300. Q9Y5X4;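 active = percent inhibition above the cutoff of mean plus 3 SD of all tested compounds, set per screening campaign, cut at about 20% in these data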;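 note: 0% = DMSO wells and 100% = biotin wells as full block of FRET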
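Test system: GST-NR2E3 and biotin-RetCOR proteins | Quantity: 1.35 nM GST-tagged NR2E3 final | Medium: Tris pH 7.5 | Also added: 7 nM biotin-RetCOR | Dosing: Compound at 4.8 µM, single dose | Timing: 5 h at 4 °C | Detection: Time-resolved FRET | Read-out basis: Percent inhibition | Benchmarks: Biotin wells as high control, 0.6% DMSO wells as low control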
Rev-erbA confirm: Rev-erb alpha (human) modulation, hit confirmation; shares compounds with NR1D1 modulator; Rev-erb alpha FITC-DNA binding, fluorescence polarization, 90 min; activation, % at 25 µM; 3,000 tested, 61% active; AID 1259319;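 active = activation at or above a set limit, or at least 3 SD above the negative control mean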;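 note: 0% = 35 nM protein with DMSO and 100% = 750 nM protein high control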
RORg DNA counter: affects RORgamma DNA binding in a Rev-erb alpha counter-screen. 910 tested, 8% active. purified RORgamma protein-FITC-DNA binding, fluorescence polarization. IC50, µM. shares compounds with NR1D1 modulator. AID 1259320;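 active = Compounds whose fitted half-maximal concentration for disrupting protein-DNA binding is below 10 micromolar; the record names Rev-erb in its text, so the target is in doubt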
Starred values were filed as active, the others as inactive; . = no result shown; ! = repeats disagree.

SMILES	NR1D1 modulator	NR2E3 ag-1	PG9 binder	PKA-R2B activ	PKA-R1A act	NR2E3 ag-2	Rev-erbA confirm	others
COC(=O)CCC(=O)N1C2=NC3=C(C(=O)N(Cc4ccc5c(c4)OCO5)C3=O)C3N(C)c4ccccc4[C@]23C[C@H]1CO (some centres not stated)	1	.	.	.	.	.	.
CC1=C(C(=O)O)N2C(=O)[C@@H](NC(=O)[C@H](N)C3=CCC=CC3)[C@@H]2SC1	-2	.	.	.	.	.	.
CCN(CC)S(=O)(=O)c1ccc(N2CCCCC2)c(NC(=O)C2CSC3(C)CCC(=O)N23)c1 (configuration not stated)	31*	-33	0	1	1	.	47*	RORg DNA counter=>40
CC(C)C[C@@H](CN1CCC[C@@H]1CN1C(=S)NC[C@@H]1Cc1ccc(O)cc1)N1C[C@H](Cc2ccc(O)cc2)N(CC2CCCCCC2)C1=S	-1	24	-1	.	.	.	.
CCCCN(CC)c1nc(-c2ccncc2)nc2ccccc12	9	-11	2	-6	-3	-1	.
COc1ccc(-c2c(C#N)c(C)nc3c2C(=O)c2ccccc2-3)cc1	151*	-17	-1	7	-4	-2	122*
O=C(c1ccccc1F)N1C(=O)c2cccc3cccc1c23	25*	-17	1	-6	-3	-2	10
COC(=O)c1sc2nc(-c3ccccc3)c3c(c2c1N)CCCC3	69*	-7	2	-7	-15	1	39*	RORg DNA counter=>40
c1ccc(-c2cnn3c(-c4ccccc4)c(-c4ccccc4)nc3n2)cc1	123*	1	0	-4	5	.	8
CCOC(=O)C1=C(C(=O)OCC)C2N(Cc3ccc(C(F)(F)F)cc3)c3ccccc3[C@@]23C[C@@H](C(=O)OC)N(S(=O)(=O)c2ccc(OC)cc2)C3=N1 (some centres not stated)	-6	.	-2	.	.	.	.
N#CC1=C(SCC(N)=O)NC2=C(C(=O)c3ccccc32)C1c1ccc(Cl)cc1 (configuration not stated)	33*	-26	-1	-5	-2	-9	54*	RORg DNA counter=>40
COc1cccc(Nc2nc(-c3ccccc3O)nc3ccccc23)c1	155*	-36	1	0	-4	1	96*	RORg DNA counter=>40
Cc1ccc(C(=O)NCCN(C)C)c(C)c1	5	-15	3	-3	-9	-2	.
Cc1ccc(NP(=O)(c2ccc(N(C)C)cc2NC(=O)c2cccs2)N2CCOCC2)cc1 (configuration not stated)	24*	13	0	-1	-12	-1	13
CCN(CC)c1ccc2cc(-c3nc(-c4ccc(OC)cc4)cs3)c(=O)oc2c1	40*	.	0	.	.	1	29*
Cn1nc2c3ccccc3n(Cc3ccccc3)c2nc1=S	30*	-43	1	-3	3	0	23*
C[n+]1ccc(/C=C/c2ccc(Br)cc2)cc1	1	-6	-1	-10	-1	-4	.
O=[N+]([O-])c1cccc(-c2nc(-c3cccs3)c(-c3cccs3)[nH]2)c1	29*	-12	0	-1	-8	0	25*
CN(CCO)c1cccc2c1S(=O)(=O)N(Cc1cn(Cc3cccc(F)c3)nn1)Cc1ccccc1O2	1	.	.	.	.	.	.
O=C(COCc1ccncc1)N1CCN(c2ccc(F)cc2Cl)CC1	-1	.	.	.	.	.	.
O=C(CNC(=S)N(CCCN1CCOCC1)Cc1cccs1)N1CCCC1	-4	22	1	-9	-3	0	.
CCOC(=O)N1CCN(c2nc(-c3cccs3)cc(C(F)(F)F)n2)CC1	22*	-4	2	2	-8	-4	9
Cc1cc(C)cc(NC(=O)/C=C/c2ccc([N+](=O)[O-])s2)c1	-4	-10	-5	1	-7	2	.
O=S(=O)(c1ccccc1)N1CCN(Cc2ccccc2)c2ccccc21	25*	-8	-2	-19	-1	.	17*
CCN1C(=O)/C(=C2/Sc3ccccc3N2CC)S/C1=N\c1ncn[nH]1	19*	-17	1	-4	2	1	-4
SMILES	NR1D1 modulator	NR2E3 ag-1	PG9 binder	PKA-R2B activ	PKA-R1A act	NR2E3 ag-2	Rev-erbA confirm	others
CC(C)c1ccc(OCCCN2CCC(C(O)(c3ccccc3)c3ccccc3)CC2)cc1	-4	.	-1	.	.	.	.
CC[C@H]1CN2CCc3cc(OC)c(OC)cc3C2C[C@@H]1CC1NCCc2cc(OC)c(OC)cc21 (some centres not stated)	3	.	.	.	.	.	.
CCc1ccc(-c2cc(C)no2)cc1S(=O)(=O)N1CCN(c2ccc(C(C)=O)cc2)CC1	27*	2	1	6	-1	-4	18*
O=C(CCc1ccccc1)N[C@H]1[C@@H](OC(=O)c2cnccn2)CCC[C@]12C(=O)N(Cc1ccccc1)c1ccccc12	-4	.	.	.	.	.	.
Cc1oc(-c2ccccc2Cl)nc1CSCC(=O)NC1CC1	-6	16	1	-3	0	-2	.
O=C1c2cccc3c(O)ccc(c23)C(=O)N1Cc1ccco1	36*	-1	-3	-8	-1	.	37*	RORg DNA counter=>40
C/C=C(/C(=C/C)c1ccc(O)cc1)c1ccc(O)cc1	31*	-42	-2	-2	0	0	40*	RORg DNA counter=>40
CC(C1=CCCCC1)c1cnn(C)c1 (configuration not stated)	7	.	.	.	.	.	.
Cc1c(N2C(=O)/C(=C\c3ccc(N(C)C)cc3)N(C)C2=S)c(=O)n(-c2ccccc2)n1C	25*	1	-19	0	0	-7	20*
CC1C(=O)N(Cc2cn(CCC3OCCCO3)nn2)CCS(=O)(=O)N1Cc1ccc(-c2ccc(F)cc2)cc1 (configuration not stated)	-8	2	0	-8	4	.	.
Cc1cc(N2C(=O)C(O)=C(C(=O)c3cccs3)C2c2ccccc2)no1 (configuration not stated)	7	21	8	-4	-11	6	.
Cn1c(=O)[nH]c(=O)c2c1nc(SCCN1CCOCC1)n2Cc1ccccc1	3	-18	-1	-9	5	3	.
O=C(Nc1cc(Cl)ccc1N1CCOCC1)c1ccco1	1	5	2	5	7	.	.
CC(C)Cn1c(N)c(C(=O)CSc2ncnc3sc4c(c23)CCCC4)c(=O)n(C)c1=O	65*	-7	1	-2	-5	0	14
CCCCCCc1cc2cc(C(=O)Nc3ccccc3)c(=O)oc2cc1O	91*	-19	0	-1	-1	8	43*	RORg DNA counter=6.3*
